The source made the active and inactive calls. The rule behind the calls is not given here.
Assays:
HCT-116 = experiment: Antiproliferative activity against human HCT116 cells by SRB method; assay type: functional, cell-based
MCF7 [1] = experiment: Antiproliferative activity against human MCF7 cells by SRB method; assay type: functional, cell-based
[2] = biological target: T1, Retinoblastoma-associated protein (Homo sapiens) (UniProt P06400); experiment: Inhibition of retinoblastoma susceptibility gene product phosphorylation in human MCF7 cells after 24 hrs; assay type: cell-based
T1 sequence (whole entry): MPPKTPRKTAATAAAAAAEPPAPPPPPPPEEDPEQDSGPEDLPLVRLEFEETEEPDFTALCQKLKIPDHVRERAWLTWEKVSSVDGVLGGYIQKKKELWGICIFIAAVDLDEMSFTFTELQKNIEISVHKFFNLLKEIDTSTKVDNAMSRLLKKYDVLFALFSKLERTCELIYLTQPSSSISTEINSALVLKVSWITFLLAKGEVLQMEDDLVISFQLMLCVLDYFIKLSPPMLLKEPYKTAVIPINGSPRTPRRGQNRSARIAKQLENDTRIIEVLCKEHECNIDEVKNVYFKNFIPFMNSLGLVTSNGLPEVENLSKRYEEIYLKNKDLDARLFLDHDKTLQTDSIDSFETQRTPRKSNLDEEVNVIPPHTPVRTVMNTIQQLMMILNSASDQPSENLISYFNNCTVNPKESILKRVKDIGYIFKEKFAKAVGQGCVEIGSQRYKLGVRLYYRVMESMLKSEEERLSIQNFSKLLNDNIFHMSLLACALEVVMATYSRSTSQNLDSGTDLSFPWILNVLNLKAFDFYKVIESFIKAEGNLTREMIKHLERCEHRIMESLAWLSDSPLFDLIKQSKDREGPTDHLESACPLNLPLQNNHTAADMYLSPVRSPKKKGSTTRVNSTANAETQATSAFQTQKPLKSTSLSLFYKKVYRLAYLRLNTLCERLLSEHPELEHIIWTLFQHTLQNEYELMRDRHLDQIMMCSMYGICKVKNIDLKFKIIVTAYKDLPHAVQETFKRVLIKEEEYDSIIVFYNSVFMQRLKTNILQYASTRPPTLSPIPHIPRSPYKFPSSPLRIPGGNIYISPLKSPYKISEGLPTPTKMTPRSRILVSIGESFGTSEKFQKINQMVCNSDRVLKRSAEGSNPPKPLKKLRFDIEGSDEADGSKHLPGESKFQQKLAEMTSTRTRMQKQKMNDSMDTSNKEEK
How it was run: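 MCF-7 cells exposed to compound for 24 h at 37 °C. Extracts separated by SDS-PAGE and immunoblotted with Rb antibody, with the phosphorylated pRB band followed. Also checked with an antibody specific for phospho-Ser807/811 pRB.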

MCF7 [3] = experiment: Cell cycle arrest in human MCF7 cells assessed as accumulation at G1 phase after 24 hrs by flow cytometry; assay type: functional, cell-based
How it was run: (§1)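 MCF-7 cells in 6-well plates, exposed to compound for 24 h at 37 °C, then pulse-labelled with 10 µM bromodeoxyuridine for 30 min. Cells trypsinized, fixed in 80% methanol at -20 °C, acid-denatured and permeabilized, stained with anti-BrdU-FITC, counterstained with propidium iodide and run on flow cytometry. S-phase percentage taken from the propidium iodide histogram.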

MCF7 [4] = experiment: Cell cycle arrest in human MCF7 cells assessed as accumulation at S phase at 0.1 uM after 24 hrs by flow cytometry; assay type: functional; how it was run: as §1
MCF7 [5] = experiment: Cell cycle arrest in human MCF7 cells assessed as accumulation at S phase at 0.3 uM after 24 hrs by flow cytometry; assay type: functional; how it was run: as §1
MCF7 [6] = experiment: Cell cycle arrest in human MCF7 cells assessed as accumulation at S phase at 1 uM after 24 hrs by flow cytometry; assay type: functional; how it was run: as §1
MCF7 [7] = experiment: Cell cycle arrest in human MCF7 cells assessed as accumulation at S phase at 3 uM after 24 hrs by flow cytometry; assay type: functional; how it was run: as §1
MCF7 [8] = experiment: Decrease in cyclin D1 level in human MCF7 cells at 7.5 to 10 uM after 24 hrs by immunoblot analysis; assay type: functional; parameters: scale not given: the % may be the effect or the level left
How it was run: (§2)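 MCF-7 cells incubated with or without compound for 24 h at 37 °C. Lysates made in Tris/NaCl/EDTA/NP-40/deoxycholate buffer containing PMSF, DTT, NaF and vanadate. 10-20 µg protein run on 8 or 10% SDS-PAGE and blotted to nitrocellulose. Probed with antibodies to each regulatory protein; actin antibody served as loading control.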

MCF7 [9] = experiment: Decrease in CDK4 level in human MCF7 cells at 7.5 to 10 uM after 24 hrs by immunoblot analysis; assay type: functional; parameters: scale not given: the % may be the effect or the level left; how it was run: as §2
MCF7 [10] = experiment: Decrease in CDK2 level in human MCF7 cells at 7.5 uM after 24 hrs by immunoblot analysis; assay type: functional; parameters: scale not given: the % may be the effect or the level left; how it was run: as §2
MCF7 [11] = experiment: Decrease in cyclin B level in human MCF7 cells at 4 uM after 24 hrs by immunoblot analysis; assay type: functional; parameters: scale not given: the % may be the effect or the level left; how it was run: as §2
MCF7 [12] = experiment: Decrease in CDK1 level in human MCF7 cells at 7.5 uM after 24 hrs by immunoblot analysis; assay type: functional; parameters: scale not given: the % may be the effect or the level left; how it was run: as §2
MCF7 [13] = experiment: Increase in cyclin E level in human MCF7 cells at >2 uM after 24 hrs by immunoblot analysis; assay type: functional; how it was run: as §2
MCF7 [14] = experiment: Decrease in p27 level in human MCF7 cells at 7.5 uM after 24 hrs by immunoblot analysis; assay type: functional; parameters: scale not given: the % may be the effect or the level left; how it was run: as §2
[15] = biological target: Cyclin-dependent kinase 4/cyclin D1 (Homo sapiens, UniProt P11802); experiment: Inhibition of CDK4/cyclin D1 expressed in Sf9 cells-baculovirus system assessed as retinoblastoma susceptibility gene product phosphorylation
Cyclin-dependent kinase 4/cyclin D1, sequence (P11802 whole entry): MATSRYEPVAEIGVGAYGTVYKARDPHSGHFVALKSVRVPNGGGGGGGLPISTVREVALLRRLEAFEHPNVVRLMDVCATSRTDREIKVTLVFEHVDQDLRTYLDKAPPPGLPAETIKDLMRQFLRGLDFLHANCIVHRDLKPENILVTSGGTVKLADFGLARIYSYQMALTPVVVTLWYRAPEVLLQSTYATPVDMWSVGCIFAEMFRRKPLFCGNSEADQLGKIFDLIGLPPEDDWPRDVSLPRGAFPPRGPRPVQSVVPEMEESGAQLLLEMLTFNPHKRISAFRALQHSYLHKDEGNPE
Cyclin-dependent kinase 4/cyclin D1, sequence (P24385 whole entry, further chain): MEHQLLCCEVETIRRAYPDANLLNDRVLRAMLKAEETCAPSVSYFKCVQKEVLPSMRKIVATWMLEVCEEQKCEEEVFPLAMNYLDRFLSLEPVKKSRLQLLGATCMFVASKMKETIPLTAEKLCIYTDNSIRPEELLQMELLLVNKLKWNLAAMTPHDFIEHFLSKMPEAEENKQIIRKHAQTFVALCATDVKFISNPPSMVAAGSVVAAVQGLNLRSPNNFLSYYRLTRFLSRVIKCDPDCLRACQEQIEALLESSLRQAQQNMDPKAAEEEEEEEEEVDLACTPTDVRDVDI

[16] = biological target: Cyclin-dependent kinase 1/cyclin B1 (Homo sapiens, UniProt P06493); experiment: Inhibition of CDK1/Cyclin B1 expressed in Sf9 cells-baculovirus system assessed as retinoblastoma susceptibility gene product phosphorylation
Cyclin-dependent kinase 1/cyclin B1, sequence (P06493 whole entry): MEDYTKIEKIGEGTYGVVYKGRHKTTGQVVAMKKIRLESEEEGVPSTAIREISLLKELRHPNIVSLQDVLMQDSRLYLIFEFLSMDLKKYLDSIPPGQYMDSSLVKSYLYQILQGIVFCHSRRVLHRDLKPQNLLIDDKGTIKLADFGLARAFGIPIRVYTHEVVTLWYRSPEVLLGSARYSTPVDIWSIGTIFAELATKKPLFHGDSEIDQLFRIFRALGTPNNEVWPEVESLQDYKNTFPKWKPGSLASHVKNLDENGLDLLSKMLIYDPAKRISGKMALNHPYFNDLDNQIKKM
Cyclin-dependent kinase 1/cyclin B1, sequence (P14635 whole entry, further chain): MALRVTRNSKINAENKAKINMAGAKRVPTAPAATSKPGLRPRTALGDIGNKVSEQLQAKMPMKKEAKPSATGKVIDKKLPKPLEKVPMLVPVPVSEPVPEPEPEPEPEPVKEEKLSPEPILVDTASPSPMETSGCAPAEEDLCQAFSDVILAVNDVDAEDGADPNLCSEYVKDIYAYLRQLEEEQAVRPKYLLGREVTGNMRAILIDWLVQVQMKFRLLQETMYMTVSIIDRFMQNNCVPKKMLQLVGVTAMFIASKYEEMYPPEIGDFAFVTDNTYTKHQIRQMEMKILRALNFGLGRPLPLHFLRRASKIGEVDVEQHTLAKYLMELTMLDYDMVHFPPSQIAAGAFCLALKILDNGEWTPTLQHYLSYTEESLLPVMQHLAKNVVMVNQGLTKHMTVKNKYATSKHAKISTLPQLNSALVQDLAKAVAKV

[17] = biological target: Cyclin-dependent kinase 2 (Homo sapiens, UniProt P24941); experiment: Inhibition of CDK2/cyclin E expressed in Sf9 cells-baculovirus system assessed as retinoblastoma susceptibility gene product phosphorylation

IC50 (HCT-116)	IC50 (MCF7 [1])	Activity [2]	IC50 [15]	IC50 [16]	IC50 [17]	SMILES	Activity (MCF7 [3])	Activity (MCF7 [4])	Activity (MCF7 [5])	Activity (MCF7 [6])	Activity (MCF7 [7])	Activity (MCF7 [8])	Activity (MCF7 [9])	Activity (MCF7 [10])	Activity (MCF7 [11])	Activity (MCF7 [12])	Activity (MCF7 [13])	Activity (MCF7 [14])
5 µM	3.1 µM	Dose-dependent effect	1.1 µM	> 50 µM	> 50 µM	O=C1NC(=O)c2ccc(Br)cc2/C1=C/Nc1ccc(CN2CCCCC2)cc1	Active	35%	34%	10%	2%	85%	60%	55%	60%	40%	5%	45%
3.1 µM	3 µM	Dose-dependent effect	–	> 50 µM	–	CN1CCN(c2ccc(N/C=C3\C(=O)NC(=O)c4ccc(Br)cc43)cc2)CC1	Active	37%	32%	16%	3%	–	–	–	–	–	–	–

Reference: ChEMBL document CHEMBL1150411, “4-(Phenylaminomethylene)isoquinoline-1,3(2H,4H)-diones as potent and selective inhibitors of the cyclin-dependent kinase 4 (CDK4)” (J Med Chem, 2008)
